In ChEMBL document CHEMBL4041525, “Newly Designed Quinolinol Inhibitors Mitigate the Effects of Botulinum Neurotoxin A in Enzymatic, Cell-Based, and ex Vivo Assays” (J Med Chem, 2017):
Active and inactive are the calls of the source. No cut-off for these calls is given here.

Legend:
[1] = target: T1, Botulinum neurotoxin type A (Clostridium botulinum, UniProt P0DPI0); assay: Inhibition of protease activity of recombinant Clostridium botulinum BoNT/A light chain (425 amino acids) using SNAP-25 as substrate preincubated for 20 followed by substrate addition measured for 25 mins by FRET analysis
T1 sequence (P0DPI0 2-448 limits assumed): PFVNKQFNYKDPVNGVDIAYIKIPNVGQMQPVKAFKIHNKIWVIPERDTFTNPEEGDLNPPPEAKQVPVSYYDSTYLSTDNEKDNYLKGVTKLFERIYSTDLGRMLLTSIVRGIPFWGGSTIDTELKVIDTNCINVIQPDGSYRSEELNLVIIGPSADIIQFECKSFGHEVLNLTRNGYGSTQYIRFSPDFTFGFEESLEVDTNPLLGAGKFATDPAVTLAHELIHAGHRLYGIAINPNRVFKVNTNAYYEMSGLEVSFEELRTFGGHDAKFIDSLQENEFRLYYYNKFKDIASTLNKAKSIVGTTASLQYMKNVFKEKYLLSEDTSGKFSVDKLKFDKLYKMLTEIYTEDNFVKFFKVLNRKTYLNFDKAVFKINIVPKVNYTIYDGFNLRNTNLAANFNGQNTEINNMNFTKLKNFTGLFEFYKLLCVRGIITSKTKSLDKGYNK
Method in brief: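 Compound (from 50X DMSO stock) preincubated 20 min with recombinant 425-aa BoNT/A LC (56 nM working solution) in 40 mM HEPES, 0.1% Triton X-100, pH 7.4. SNAPtide FRET substrate (6 µM solution) then added and read for 25 min at ex 490/em 523 nm. V0 taken from linear slopes, in duplicate at ≥4 inhibitor dilutions, normalized to DMSO. IC50 from Hill-equation fit.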

[2] = target: Botulinum neurotoxin type A (Clostridium botulinum) (UniProt P0DPI0); assay: Inhibition of BoNT/A light chain mediated proteolysis of CFP and YFP tagged full-length SNAP-25 expressed in BoCells at 25 uM after 20 hrs by fluorescence assay
Sequence of Botulinum neurotoxin type A (Clostridium botulinum) (P0DPI0 2-448 limits assumed): as above

[3] = target: Botulinum neurotoxin type A (Clostridium botulinum) (UniProt P0DPI0); assay: Inhibition of BoNT/A induced paralysis in intoxicated CD1 mouse hemidiaphragm muscles assessed as increase in half paralysis time at 20 uM pretreated for 1 hr followed by intoxication
[4] = target: T1, Botulinum neurotoxin type A; assay: Uncompetitive inhibition of recombinant Clostridium botulinum BoNT/A light chain (425 amino acids) using SNAP-25 as substrate preincubated for 20 followed by substrate addition measured for 25 mins by Lineweaver-Burk plot analysis
[5] = target: Botulinum neurotoxin type A (Clostridium botulinum) (UniProt P0DPI0); conditions: 12.5 uM

SMILES	IC50 [1] [µM]	inhibition [2]	inhibition [3]	Ki [4] [µM]	inhibition [5]
CN(c1cccc(Cl)c1)S(=O)(=O)c1ccc(O)c2ncccc12	4.28	–	–	–	–
Nc1ccc2c(S(=O)(=O)N3CCc4c(Cl)cccc43)ccc(O)c2n1	3.36	Active	Active	–	–
CC(=O)NNc1ccc2c(S(=O)(=O)N3CCc4c(Cl)cccc43)ccc(O)c2n1	5.39	inactive	Active	–	–
CN(c1ccccc1)S(=O)(=O)c1ccc(O)c2ncccc12	7.19	–	–	–	–
NNc1ccc2c(S(=O)(=O)N3CCc4c(Cl)cccc43)ccc(O)c2n1	1.55	inactive	Active	0.895	–
CNc1ccc2c(S(=O)(=O)N3CCc4c(Cl)cccc43)ccc(O)c2n1	37.6	–	–	–	–
CCNc1ccc2c(S(=O)(=O)N3CCc4c(Cl)cccc43)ccc(O)c2n1	28.6	–	–	–	–
O=S(=O)(Nc1cccc(Cl)c1)c1ccc(O)c2ncccc12	7.32	–	–	–	–
O=S(=O)(c1ccc(O)c2ncccc12)N1CCc2c(Cl)cccc21	3.66	Active	Active	2.03	–
Oc1c(C(Nc2ccccn2)c2ccccc2)ccc2cccnc12 (stereo not drawn)	–	inactive	inactive	–	–
O=S(=O)(c1ccc(O)c2ncccc12)N1CCCCC1	18.3	–	–	–	–
CNNc1ccc2c(S(=O)(=O)N3CCc4c(Cl)cccc43)ccc(O)c2n1	3.26	Active	Active	–	Active
O=S(=O)(Nc1ccccc1)c1ccc(O)c2ncccc12	12.7	–	–	–	–
O=S(=O)(c1ccc(O)c2ncccc12)N1CCc2ccc(Cl)cc21	12.8	–	–	–	–
